15 molecules from ChEMBL document CHEMBL4346653, “A2B Adenosine Receptor Antagonists with Picomolar Potency” (J Med Chem, 2019) can be followed below.

One assay concerns the target T1, Adenosine receptor A2b (Homo sapiens, UniProt P29275).
T1 sequence (P29275 whole entry): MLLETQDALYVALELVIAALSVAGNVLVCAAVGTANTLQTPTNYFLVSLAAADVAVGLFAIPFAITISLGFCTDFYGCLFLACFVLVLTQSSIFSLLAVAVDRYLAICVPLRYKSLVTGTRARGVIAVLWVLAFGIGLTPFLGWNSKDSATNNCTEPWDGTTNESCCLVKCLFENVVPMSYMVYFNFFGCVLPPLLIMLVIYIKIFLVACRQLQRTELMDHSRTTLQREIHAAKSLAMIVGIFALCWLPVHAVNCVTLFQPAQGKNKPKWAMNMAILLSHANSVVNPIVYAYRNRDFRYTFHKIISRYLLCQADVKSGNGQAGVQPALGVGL
As to the kind of experiment: Displacement of [3H]PSB-603 from recombinant human A2B adenosine receptor expressed in CHO cell membranes measured after 75 mins in presence of adenosine deaminase by liquid scintillation counting method. A digest of the protocol: (§1)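 Competition binding on membranes of cells recombinantly expressing the human receptor (CHO or HEK cells), with tritiated radioligand per subtype: [3H]PSB-603 for A2B, [3H]MSX-2 for A2A, [3H]CCPA for A1, [3H]PSB-11 for A3. Ki ± SEM from n = 3, some from extrapolated curves. Weak binders are reported as % inhibition of radioligand binding at 1 μM.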

Assay [1] deals with T2, Adenosine receptor A2a (Homo sapiens, UniProt P29274). As to the kind of experiment: Displacement of [3H]MSX-2 from recombinant human A2A adenosine receptor expressed in CHO cell membranes measured after 30 mins in presence of adenosine deaminase by liquid scintillation counting method. The method, boiled down: as §1
Another assay addresses T3, Adenosine receptor A1 (Homo sapiens, UniProt P30542).
T3 sequence (P30542 whole entry): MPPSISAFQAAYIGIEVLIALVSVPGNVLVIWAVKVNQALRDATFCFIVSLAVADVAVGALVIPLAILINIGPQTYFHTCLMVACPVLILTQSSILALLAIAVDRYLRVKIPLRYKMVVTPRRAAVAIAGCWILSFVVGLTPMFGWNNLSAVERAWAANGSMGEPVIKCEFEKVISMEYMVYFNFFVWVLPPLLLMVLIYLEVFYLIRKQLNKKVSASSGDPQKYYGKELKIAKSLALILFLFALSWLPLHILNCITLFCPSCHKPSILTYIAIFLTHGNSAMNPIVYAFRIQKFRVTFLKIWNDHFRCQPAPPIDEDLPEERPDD
As to the kind of experiment: Displacement of [3H]CCPA from recombinant human A1 adenosine receptor expressed in CHO cell membranes measured after 90 mins in presence of adenosine deaminase by liquid scintillation counting method. A digest of the protocol: as §1

In another assay the target is T4, Adenosine receptor A3 (Homo sapiens, UniProt P0DMS8).
T4 sequence (P0DMS8 whole entry): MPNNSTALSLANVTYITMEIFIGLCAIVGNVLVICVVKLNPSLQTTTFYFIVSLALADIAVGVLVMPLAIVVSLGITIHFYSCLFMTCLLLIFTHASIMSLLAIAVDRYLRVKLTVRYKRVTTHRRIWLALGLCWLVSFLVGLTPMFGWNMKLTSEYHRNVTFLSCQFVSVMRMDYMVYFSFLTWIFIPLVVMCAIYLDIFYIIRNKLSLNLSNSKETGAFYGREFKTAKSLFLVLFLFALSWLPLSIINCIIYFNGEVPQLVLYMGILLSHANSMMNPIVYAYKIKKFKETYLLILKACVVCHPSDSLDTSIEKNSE
As to the kind of experiment: Displacement of [3H]PSB-11 from recombinant human A3 adenosine receptor expressed in CHO cell membranes measured after 45 mins in presence of adenosine deaminase by liquid scintillation counting method. The method, boiled down:
as §1

For assay [2], the target named is T2, Adenosine receptor A2a. As to the kind of experiment: Displacement of [3H]MSX-2 from recombinant human A2A adenosine receptor expressed in CHO cell membranes at 1 uM measured after 30 mins in presence of adenosine deaminase by liquid scintillation counting method relative to control. A digest of the protocol:
(§2)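 Single-point competition binding at human AR subtype membranes, each against its own tritiated radioligand. The test compound is given at 1 μM, and the result is reported as percent inhibition of radioligand binding. The radioligand-specific footnotes give n = 3.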

Assay [3] has as its target T5, Adenosine receptor A1 (Homo sapiens) (UniProt P30542).
T5 sequence (whole entry): T3 sequence (P30542 whole entry)
As to the kind of experiment: Displacement of [3H]CCPA from recombinant human A1 adenosine receptor expressed in CHO cell membranes at 1 uM measured after 90 mins in presence of adenosine deaminase by liquid scintillation counting method relative to control. A digest of the protocol:
as §2

The target in assay [4] is T6, Adenosine receptor A3 (Homo sapiens) (UniProt P0DMS8).
T6 sequence (whole entry): T4 sequence (P0DMS8 whole entry)
As to the kind of experiment: Displacement of [3H]PSB-11 from recombinant human A3 adenosine receptor expressed in CHO cell membranes at 1 uM measured after 45 mins in presence of adenosine deaminase by liquid scintillation counting method relative to control. A digest of the protocol:
as §2

Assay [5] is filed under the species Homo sapiens. As to the kind of experiment: Selectivity index, ratio of Ki for displacement of [3H]MSX-2 from recombinant human A2A adenosine receptor expressed in CHO cell membranes to Ki for displacement of [3H]PSB-603 from recombinant human A2B adenosine receptor expressed in CHO cell membranes.
The species named for assay [6] is Homo sapiens. As to the kind of experiment: Selectivity index, ratio of Ki for displacement of [3H]CCPA from recombinant human A1 adenosine receptor expressed in CHO cell membranes to Ki for displacement of [3H]PSB-603 from recombinant human A2B adenosine receptor expressed in CHO cell membranes.
Assay [7] is filed under the species Homo sapiens. As to the kind of experiment: Selectivity index, ratio of Ki for displacement of [3H]PSB-11 from recombinant human A3 adenosine receptor expressed in CHO cell membranes to Ki for displacement of [3H]PSB-603 from recombinant human A2B adenosine receptor expressed in CHO cell membranes.

T2 sequence (P29274 whole entry): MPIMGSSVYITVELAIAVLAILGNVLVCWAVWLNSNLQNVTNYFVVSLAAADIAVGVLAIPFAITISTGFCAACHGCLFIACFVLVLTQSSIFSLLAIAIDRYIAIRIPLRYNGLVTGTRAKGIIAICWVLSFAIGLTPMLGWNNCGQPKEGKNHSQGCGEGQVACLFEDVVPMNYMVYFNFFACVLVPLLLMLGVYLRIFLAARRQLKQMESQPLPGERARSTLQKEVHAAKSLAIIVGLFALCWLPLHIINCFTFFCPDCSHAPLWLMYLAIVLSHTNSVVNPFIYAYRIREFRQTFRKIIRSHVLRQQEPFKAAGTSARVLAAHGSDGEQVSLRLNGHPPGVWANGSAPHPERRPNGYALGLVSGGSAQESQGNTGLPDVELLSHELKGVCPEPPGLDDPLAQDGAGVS

Take `CCCn1c(=O)[nH]c2nc(-c3ccc(S(=O)(=O)N4CCN(c5ccc(Cl)cc5F)CC4)cc3)[nH]c2c1=O`: the Ki is 1.91 nM at Adenosine receptor A2b, over 1000 nM at Adenosine receptor A2a [1], over 1000 nM at Adenosine receptor A1 and over 1000 nM on Adenosine receptor A3. Moreover, the inhibition on Adenosine receptor A2a [2] turned out to be 6%; in assay [3], 9%; in [4], 14%. For the same molecule, the Ratio Ki in the assay listed under Homo sapiens [5], in the assay filed under Homo sapiens [6] and in the assay listed under Homo sapiens [7] was over 500 throughout.
Consider `CCCn1c(=O)[nH]c2nc(-c3ccc(S(=O)(=O)N4CCN(c5ccc(C)cc5)CC4)cc3)[nH]c2c1=O`, for which the inhibition constant (Ki) at Adenosine receptor A2b is 0.706 nM; on Adenosine receptor A2a [1], over 1000 nM; at Adenosine receptor A1, over 1000 nM; on Adenosine receptor A3, over 1000 nM. The inhibition on Adenosine receptor A2a [2] came to 34%; in assay [3], 12%; in [4], 25%. Further, the Ratio Ki in the assay filed under Homo sapiens [5], in the assay listed under Homo sapiens [6] and in the assay filed under Homo sapiens [7] was over 1420 in each case.
As to `CCCn1c(=O)[nH]c2nc(-c3ccc(S(=O)(=O)N4CCN(c5cccc(Br)c5)CC4)cc3)[nH]c2c1=O`, the Ki at Adenosine receptor A2b was 0.234 nM; at Adenosine receptor A2a [1], over 1000 nM; at Adenosine receptor A1, over 1000 nM; on Adenosine receptor A3, over 1000 nM. Further, the inhibition at Adenosine receptor A2a [2] was 24%; in assay [3] it was -1%; in assay [4], 27%. The Ratio Ki in the assay listed under Homo sapiens [5], in the assay filed under Homo sapiens [6] and in the assay filed under Homo sapiens [7] was over 4270 throughout.
For `CCCn1c(=O)[nH]c2nc(-c3ccc(S(=O)(=O)N4CCN(c5cccc(Cl)c5)CC4)cc3)[nH]c2c1=O`, the Ki at Adenosine receptor A2b was 0.342 nM; at Adenosine receptor A2a [1], 1000 nM; on Adenosine receptor A1, over 1000 nM; on Adenosine receptor A3, 53.5 nM. The results for the inhibition (at Adenosine receptor A2a [2]; in [3]) were 42% and 21%, respectively. Also, the Ratio Ki in the assay listed under Homo sapiens [7] worked out at 160.
Take `CCCn1c(=O)[nH]c2nc(-c3ccc(S(=O)(=O)N4CCN(Cc5ccc(C(=O)O)cc5)CC4)cc3)[nH]c2c1=O`: the Ki at Adenosine receptor A2b is 96.7 nM; at Adenosine receptor A2a [1] it was 1160 nM; at Adenosine receptor A1, over 1000 nM; at Adenosine receptor A3, over 1000 nM. Besides, the inhibition in [3] was 12%; in assay [4] it was -7%. In addition, the Ratio Ki in the assay listed under Homo sapiens [5], in the assay filed under Homo sapiens [6] and in the assay listed under Homo sapiens [7] was 10 in each case.
As to `CCCn1c(=O)[nH]c2nc(-c3ccc(S(=O)(=O)N4CCN(c5ccccc5F)CC4)cc3)[nH]c2c1=O`, the Ki at Adenosine receptor A2b is 3.22 nM; at Adenosine receptor A2a [1], over 1000 nM; at Adenosine receptor A1, over 1000 nM; on Adenosine receptor A3 it was over 1000 nM. In addition, the inhibition is 27% on Adenosine receptor A2a [2], 13% in [3] and 9% in assay [4]. For the same molecule, the Ratio Ki in the assay listed under Homo sapiens [5], in the assay listed under Homo sapiens [6] and in the assay listed under Homo sapiens [7] was over 310 throughout.
In the case of `CCCn1c(=O)[nH]c2nc(-c3ccc(S(=O)(=O)N4CCN(c5ccc(OC)c(F)c5)CC4)cc3)[nH]c2c1=O`, the inhibition constant Ki at Adenosine receptor A2b is 1.24 nM; at Adenosine receptor A2a [1], over 1000 nM; at Adenosine receptor A1, over 1000 nM; at Adenosine receptor A3, over 1000 nM. In addition, the inhibition at Adenosine receptor A2a [2] was 30%; in assay [3], 34%; in [4] it was 21%. Further, the Ratio Ki in the assay listed under Homo sapiens [5], in the assay listed under Homo sapiens [6] and in the assay filed under Homo sapiens [7] was over 800 each time.
In the case of `CCCn1c(=O)[nH]c2nc(-c3ccc(S(=O)(=O)N4CCN(c5ccc(OC)c(Cl)c5)CC4)cc3)[nH]c2c1=O`, the inhibition constant Ki at Adenosine receptor A2b is 0.352 nM; at Adenosine receptor A2a [1], over 1000 nM; on Adenosine receptor A1, over 1000 nM; on Adenosine receptor A3, over 1000 nM. Besides, the inhibition at Adenosine receptor A2a [2] is 31%; in assay [3] it was 23%; in assay [4], 1%. The Ratio Ki in the assay filed under Homo sapiens [5], in the assay listed under Homo sapiens [6] and in the assay filed under Homo sapiens [7] was over 2840 throughout.
Take `CCCn1c(=O)[nH]c2nc(-c3ccc(S(=O)(=O)N4CCN(c5ccc(I)cc5)CC4)cc3)[nH]c2c1=O`: the Ki at Adenosine receptor A2b was 0.159 nM; on Adenosine receptor A2a [1], 2990 nM; at Adenosine receptor A1, over 1000 nM; at Adenosine receptor A3, over 1000 nM. Besides, the inhibition amounted to 24% in [3] and 36% in [4]. For the same molecule, the Ratio Ki in the assay listed under Homo sapiens [5], in the assay listed under Homo sapiens [6] and in the assay filed under Homo sapiens [7] was over 6290 in each case.
On to `CCCn1c(=O)[nH]c2nc(-c3ccc(S(=O)(=O)N4CCN(c5ccccc5Cl)CC4)cc3)[nH]c2c1=O`, for which the Ki on Adenosine receptor A2b is 0.403 nM; on Adenosine receptor A2a [1], 204 nM; on Adenosine receptor A1 it was over 1000 nM; on Adenosine receptor A3, over 1000 nM. Moreover, the inhibition in assay [3] is 25%; in assay [4], 32%. The Ratio Ki in the assay filed under Homo sapiens [5] stood at 510.
Regarding `CCCn1c(=O)[nH]c2nc(-c3ccc(S(=O)(=O)N4CCN(Cc5ccc(Br)c(F)c5)CC4)cc3)[nH]c2c1=O`, the inhibition constant (Ki) on Adenosine receptor A2b is 0.473 nM; on Adenosine receptor A2a [1] it was 403 nM; on Adenosine receptor A1, 326 nM; on Adenosine receptor A3 it was over 1000 nM. For the same molecule, the inhibition in assay [4] was 27%. Besides, the Ratio Ki in the assay filed under Homo sapiens [6] was 690.
With `CCCn1c(=O)[nH]c2nc(-c3ccc(S(=O)(=O)N4CCN(Cc5ccc(OC)c(F)c5)CC4)cc3)[nH]c2c1=O`, the Ki at Adenosine receptor A2b is 0.894 nM; on Adenosine receptor A2a [1], 245 nM; at Adenosine receptor A1, over 1000 nM; on Adenosine receptor A3 it was over 1000 nM. The inhibition is 24% in [3] and 15% in [4]. For the same molecule, the Ratio Ki in the assay listed under Homo sapiens [5] came out at 270.
For `CCCn1c(=O)[nH]c2nc(-c3ccc(S(=O)(=O)N4CCN(c5ccc(O)c(Cl)c5)CC4)cc3)[nH]c2c1=O`, the Ki was 3.55 nM at Adenosine receptor A2b, 93.8 nM at Adenosine receptor A2a [1], over 1000 nM on Adenosine receptor A1 and over 1000 nM on Adenosine receptor A3. The inhibition amounted to 37% in assay [3] and 41% in assay [4]. Also, the Ratio Ki in the assay listed under Homo sapiens [5] was over 30.
Regarding `CCCn1c(=O)[nH]c2nc(-c3ccc(S(=O)(=O)N4CCN(Cc5ccc(F)c(OC)c5)CC4)cc3)[nH]c2c1=O`, the inhibition constant Ki is 0.629 nM at Adenosine receptor A2b, 135 nM on Adenosine receptor A2a [1], over 1000 nM at Adenosine receptor A1 and over 1000 nM on Adenosine receptor A3. The inhibition in assay [3] was 25%; in assay [4], -5%. Moreover, in the assay filed under Homo sapiens [5], the Ratio Ki was determined as 220.
On to `CCCn1c(=O)[nH]c2nc(-c3ccc(S(=O)(=O)N4CCN(Cc5cc(F)cc(OC)c5)CC4)cc3)[nH]c2c1=O`, for which the inhibition constant Ki is 1.02 nM on Adenosine receptor A2b, 160 nM at Adenosine receptor A2a [1], over 1000 nM at Adenosine receptor A1 and over 1000 nM at Adenosine receptor A3. Besides, the inhibition was determined as 31% in assay [3] and 12% in assay [4]. Also, the Ratio Ki in the assay listed under Homo sapiens [5] is 160.
